In article PMC11425819 (ACS Omega, 2024):

Legend:
H9C2 cells [1] = test: mPTP opening; type: cell-based, rat; details: 10 μM, 12 h pretreatment, H/R, compared with H/R alone, at least four independent experiments
Summary of the method: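 H9C2 cells were pretreated 12 h with test compound (10 μM), then given 6 h hypoxia alone or H/R; an autophagy inducer (10 μM) served as comparator. Cells were loaded with calcein (2 μM) and CoCl2 (1 mM) in HBSS/Ca2+ for 15 min at 37 °C. Co2+ quenches cytosolic calcein, so retained mitochondrial calcein fluorescence indicates a closed mPTP.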

H9C2 cells [2] = test: Mitochondrial morphology analysis; type: cell-based, rat; details: 10 μM, vs H/R alone
Summary of the method: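 H9C2 cells were pretreated 12 h with test compound (10 μM), then given 6 h hypoxia and 4 h reoxygenation in 10% FBS DMEM/F12. Cells were stained with MitoTracker and imaged by laser-scanning microscopy (60× oil). Mitochondria were scored as tubular, intermediate or fragmented. The value is the percentage of cells with intermediate or fragmented mitochondria, from 100 cells per experiment over four independent experiments (SEM).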

Structure (SMILES)	mitochondrial calcein fluorescence (mPTP opening) (H9C2 cells [1])	fragmented mitochondrial appearance after H/R (H9C2 cells [2])
CO[C@H]1C[C@@H]2CC[C@@H](C)[C@@](O)(O2)C(=O)C(=O)N2CCCC[C@H]2C(=O)O[C@H]([C@H](C)C[C@@H]2CC[C@@H](O)[C@H](OC)C2)CC(=O)[C@H](C)/C=C(\C)[C@@H](O)[C@@H](OC)C(=O)[C@H](C)C[C@H](C)/C=C/C=C/C=C/1C [rapamycin]	considerably higher	–
CC1(C)CC(NC(=O)C[P+](c2ccccc2)(c2ccccc2)c2ccccc2)CC(C)(C)N1[O] [Mito-Tempo]	–	attenuated the fragmented mitochondrial appearance
